Test results from ChEMBL document CHEMBL4229342, “Synthesis of novel proxyphylline derivatives with dual Anti-Candida albicans and anticancer activity” (Eur J Med Chem, 2018).

Experiments:
Format in all cases: functional
[1] = system: CCRF-CEM; test: Antiproliferative activity against human CCRF-CEM cells assessed as cell viability at 25 uM after 72 hrs by MTT assay; conditions: read-out: Activity
Method in brief: (§1)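 MTT viability assay in CCRF-CEM and MCF-7 cells after 72 h exposure at 25, 50, 100 and 200 µM. Results are relative to control cells without inhibitor in 0.5% DMSO. Done in triplicate; values are means ± SD of three independent experiments.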

[2] = system: CCRF-CEM; test: Antiproliferative activity against human CCRF-CEM cells assessed as cell viability at 50 uM after 72 hrs by MTT assay; conditions: read-out: Activity; method in brief: as §1
[3] = system: CCRF-CEM; test: Antiproliferative activity against human CCRF-CEM cells assessed as cell viability at 100 uM after 72 hrs by MTT assay; conditions: read-out: Activity; method in brief: as §1
[4] = system: CCRF-CEM; test: Antiproliferative activity against human CCRF-CEM cells assessed as cell viability at 200 uM after 72 hrs by MTT assay; conditions: read-out: Activity; method in brief: as §1
[5] = system: MCF7; test: Antiproliferative activity against human MCF7 cells assessed as cell viability at 25 uM after 72 hrs by MTT assay; conditions: MCF7, 72 h, read-out: Activity; method in brief: as §1
[6] = system: MCF7; test: Antiproliferative activity against human MCF7 cells assessed as cell viability at 50 uM after 72 hrs by MTT assay; conditions: MCF7, 72 h, read-out: Activity; method in brief: as §1
[7] = system: MCF7; test: Antiproliferative activity against human MCF7 cells assessed as cell viability at 100 uM after 72 hrs by MTT assay; conditions: MCF7, 72 h, read-out: Activity; method in brief: as §1
[8] = system: MCF7; test: Antiproliferative activity against human MCF7 cells assessed as cell viability at 200 uM after 72 hrs by MTT assay; conditions: MCF7, 72 h, read-out: Activity; method in brief: as §1
[9] = system: Candida albicans; test: Growth inhibition of Candida albicans ATCC 90028 at 16 ug/ml incubated for 18 hrs at 35 degC by broth microdilution method relative to control; conditions: ATCC 90028, 18 h, read-out: GI
[10] = system: Candida albicans; test: Growth inhibition of Candida albicans ATCC 90028 at 16 ug/ml incubated for 48 hrs at 35 degC by broth microdilution method relative to control; conditions: ATCC 90028, 48 h, read-out: GI
[11] = system: Candida albicans; test: Growth inhibition of Candida albicans ATCC 90028 at 8 ug/ml incubated for 18 hrs at 35 degC by broth microdilution method relative to control; conditions: ATCC 90028, 18 h, read-out: GI
[12] = system: Candida albicans; test: Growth inhibition of Candida albicans ATCC 90028 at 8 ug/ml incubated for 48 hrs at 35 degC by broth microdilution method relative to control; conditions: ATCC 90028, 48 h, read-out: GI
[13] = system: Candida albicans; test: Growth inhibition of Candida albicans ATCC 90028 at 4 ug/ml incubated for 18 hrs at 35 degC by broth microdilution method relative to control; conditions: ATCC 90028, 18 h, read-out: GI
[14] = system: Candida albicans; test: Growth inhibition of Candida albicans ATCC 90028 at 8 ug/ml incubated for 4 hrs at 35 degC by broth microdilution method relative to control; conditions: ATCC 90028, 4 h, read-out: GI
[15] = system: Candida albicans; test: Growth inhibition of Candida albicans ATCC 90028 at 2 ug/ml incubated for 18 hrs at 35 degC by broth microdilution method relative to control; conditions: ATCC 90028, 18 h, read-out: GI
[16] = system: Candida albicans; test: Growth inhibition of Candida albicans ATCC 90028 at 2 ug/ml incubated for 4 hrs at 35 degC by broth microdilution method relative to control; conditions: ATCC 90028, 4 h, read-out: GI
[17] = system: Candida albicans; test: Growth inhibition of Candida albicans ATCC 90028 at 1 ug/ml incubated for 18 hrs at 35 degC by broth microdilution method relative to control; conditions: ATCC 90028, 18 h, read-out: GI
[18] = system: Candida albicans; test: Growth inhibition of Candida albicans ATCC 90028 at 1 ug/ml incubated for 4 hrs at 35 degC by broth microdilution method relative to control; conditions: ATCC 90028, 4 h, read-out: GI
[19] = system: Candida albicans; test: Growth inhibition of Candida albicans ATCC 90028 at 0.5 ug/ml incubated for 18 hrs at 35 degC by broth microdilution method relative to control; conditions: ATCC 90028, 18 h, read-out: GI
[20] = system: Candida albicans; test: Growth inhibition of Candida albicans ATCC 90028 at 0.5 ug/ml incubated for 4 hrs at 35 degC by broth microdilution method relative to control; conditions: ATCC 90028, 4 h, read-out: GI
[21] = system: Candida albicans; test: Growth inhibition of Candida albicans ATCC 90028 at 0.25 ug/ml incubated for 18 hrs at 35 degC by broth microdilution method relative to control; conditions: ATCC 90028, 18 h, read-out: GI
[22] = system: Candida albicans; test: Growth inhibition of Candida albicans ATCC 90028 at 0.25 ug/ml incubated for 4 hrs at 35 degC by broth microdilution method relative to control; conditions: ATCC 90028, 4 h, read-out: GI
[23] = system: Candida albicans; test: Growth inhibition of Candida albicans ATCC 90028 at 0.125 ug/ml incubated for 18 hrs at 35 degC by broth microdilution method relative to control; conditions: ATCC 90028, 18 h, read-out: GI
[24] = system: Candida albicans; test: Growth inhibition of Candida albicans ATCC 90028 at 0.125 ug/ml incubated for 4 hrs at 35 degC by broth microdilution method relative to control; conditions: ATCC 90028, 4 h, read-out: GI
[25] = system: Candida albicans; test: Growth inhibition of Candida albicans ATCC 90028 at 0.0625 ug/ml incubated for 18 hrs at 35 degC by broth microdilution method relative to control; conditions: ATCC 90028, 18 h, read-out: GI
[26] = system: Candida albicans; test: Growth inhibition of Candida albicans ATCC 90028 at 0.0625 ug/ml incubated for 4 hrs at 35 degC by broth microdilution method relative to control; conditions: ATCC 90028, 4 h, read-out: GI
[27] = system: Candida albicans; test: Growth inhibition of Candida albicans ATCC 90028 at 0.0313 ug/ml incubated for 18 hrs at 35 degC by broth microdilution method relative to control; conditions: ATCC 90028, 18 h, read-out: GI
[28] = system: Candida albicans; test: Growth inhibition of Candida albicans ATCC 90028 at 0.0313 ug/ml incubated for 4 hrs at 35 degC by broth microdilution method relative to control; conditions: ATCC 90028, 4 h, read-out: GI
[29] = system: Candida albicans; test: Fungicidal activity against Candida albicans ATCC 90028 assessed as log reduction in cell viability at 16 ug/ml after 48 hrs at 35 degC
Method in brief: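 MFC assay on C. albicans ATCC 90028 following M27-A3, at the molar equivalent of 16 µg/mL. CFU of treated cells were compared with CFU of the untreated inoculum. Activity is given as lg R = lg CFU/mL control − lg CFU/mL treated, and lg R ≥3 was defined as fungicidal. Values are means of two independent experiments.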

Row | Compound | viability at 25 µM [1] | viability at 50 µM [2] | viability at 100 µM [3] | viability at 200 µM [4] | viability at 25 µM [5] | viability at 50 µM [6] | viability at 100 µM [7] | viability at 200 µM [8] | inhibition of growth at 16 µg/mL [9] | inhibition of growth at 16 µg/mL [10] | inhibition of growth at 8 µg/mL [11] | inhibition of growth at 8 µg/mL [12] | inhibition of growth at 4 µg/mL [13] | inhibition of growth at 8 µg/mL [14] | inhibition of growth at 2 µg/mL [15] | inhibition of growth at 2 µg/mL [16] | inhibition of growth at 1 µg/mL [17] | inhibition of growth at 1 µg/mL [18] | inhibition of growth at 0.5 µg/mL [19] | inhibition of growth at 0.5 µg/mL [20] | also measured
1 | CC(Cn1cnc2c1c(=O)n(C)c(=O)n2C)OC(=O)Sc1ccccc1 (stereo not drawn) | 53.9% | 37.1% | 14.5% | 0.5% | 86.8% | 81.9% | 69.9% | 43.1% | 99.8% | 99.5% | 100% | 99.2% | 99.8% | 99.5% | 100% | 99.3% | 99.9% | 99.5% | 99.9% | 99.4% | inhibition of growth at 0.25 µg/mL [21]: 100%; inhibition of growth at 0.25 µg/mL [22]: 99.5%; inhibition of growth at 0.125 µg/mL [23]: 99.5%; inhibition of growth at 0.125 µg/mL [24]: 99.1%; inhibition of growth at 0.0625 µg/mL [25]: 99.7%; inhibition of growth at 0.0625 µg/mL [26]: 99.1%; inhibition of growth at 0.0313 µg/mL [27]: 99.8%; inhibition of growth at 0.0313 µg/mL [28]: 99.3%; log(activity) [29]: 0.1
2 | CC(Cn1cnc2c1c(=O)n(C)c(=O)n2C)OC(=O)C1c2ccccc2-c2ccccc21 (stereo not drawn) | 41.5% | 2.8% | 0.1% | 2.3% | 101% | 85.1% | 63.5% | 28.3% | 99.8% | 99.3% | 99.8% | 99.4% | 100% | 99.4% | 100% | 99.4% | 99.8% | 99.3% | 99.8% | 99.1% | inhibition of growth at 0.25 µg/mL [21]: 99.9%; inhibition of growth at 0.25 µg/mL [22]: 99%; inhibition of growth at 0.125 µg/mL [23]: 99.7%; inhibition of growth at 0.125 µg/mL [24]: 98.9%; inhibition of growth at 0.0625 µg/mL [25]: 99.7%; inhibition of growth at 0.0625 µg/mL [26]: 99%; inhibition of growth at 0.0313 µg/mL [27]: 99.8%; inhibition of growth at 0.0313 µg/mL [28]: 99.3%; log(activity) [29]: 0.8
